From ChEMBL document CHEMBL1821664, “Sulfonamides as a new scaffold for hypoxia inducible factor pathway inhibitors” (Bioorg Med Chem Lett, 2011)
Active and inactive are the calls of the source. No cut-off for these calls is given here.

Assays:
[1] = biological target: T1, Hypoxia inducible factors; HIF-1-alpha, HIF-2-alpha (Homo sapiens, UniProt Q16665+Q99814); assay: Inhibition of hypoxia-induced HIF1 activation in human LN229 cells expressing HRE-AP reporter gene at 5 uM preincubated for 1 hr under normoxia condition followed by 24 hrs incubation under hypoxia condition by HRE-luciferase reporter assay relative to control; values are per cent of control
[2] = biological target: T1, Hypoxia inducible factors; HIF-1-alpha, HIF-2-alpha; assay: Inhibition of hypoxia-induced HIF1 activation in human LN229 cells expressing HRE-AP reporter gene at 10 uM preincubated for 1 hr under normoxia condition followed by 24 hrs incubation under hypoxia condition by HRE-luciferase reporter assay relative to control; values are per cent of control
[3] = biological target: T1, Hypoxia inducible factors; HIF-1-alpha, HIF-2-alpha; assay: Inhibition of hypoxia-induced HIF1 activation in human LN229 cells expressing HRE-AP reporter gene at 2.5 uM preincubated for 1 hr under normoxia condition followed by 24 hrs incubation under hypoxia condition by HRE-luciferase reporter assay relative to control; values are per cent of control
[4] = biological target: T1, Hypoxia inducible factors; HIF-1-alpha, HIF-2-alpha; assay: Inhibition of hypoxia-induced HIF1 activation in human LN229 cells expressing HRE-AP reporter gene assessed as HRE remaining activity at 10 uM preincubated for 1 hr under normoxia condition followed by 24 hrs incubation under hypoxia condition by alkaline phosphatase reporter assay relative to control; type: cell-based
In short: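 LN229-HRE-AP cells pre-treated 1 h with compound or vehicle (1% DMSO), then 24 h in 1% O2 hypoxia incubator; cells lysed and alkaline phosphatase activity measured. Hits were compounds reducing hypoxic AP induction >50%; single assay.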

[5] = biological target: T1, Hypoxia inducible factors; HIF-1-alpha, HIF-2-alpha; assay: Inhibition of hypoxia-induced HIF1 activation in human LN229 cells expressing HRE-AP reporter gene preincubated for 1 hr under normoxia condition followed by 24 hrs incubation under hypoxia condition by HRE-luciferase reporter assay; type: cell-based
In short: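 HRE-luciferase dose-response: cells pre-treated 1 h, then 24 h hypoxia; luciferase measured in cell extracts; each compound run 5–21 times on separate days, in triplicate. IC50 obtained from a four-parameter logistic fit using a nonlinear mixed-effects model.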

[6] = biological target: T1, Hypoxia inducible factors; HIF-1-alpha, HIF-2-alpha; assay: Inhibition of hypoxia-induced HIF1 activation in human LN229 cells expressing VEGF reporter gene assessed as VEGF expression at 10 uM preincubated for 1 hr under normoxia condition followed by 24 hrs incubation under hypoxia condition by luciferase reporter assay; type: cell-based
In short: (§1)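 LN229 cells stably carrying a VEGF promoter-luciferase construct, pre-treated 1 h in normoxia with compound at 10 µM final, then 24 h in normoxia or hypoxia; luciferase measured in cell extracts; triplicate means ± SD.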

[7] = biological target: T1, Hypoxia inducible factors; HIF-1-alpha, HIF-2-alpha; assay: Inhibition of HIF1alpha expression in human LN229 cells assessed as reduction of HIF-1alpha accumulation at 20 uM preincubated for 1 hr under normoxia condition followed by 24 hrs incubation under hypoxia condition by Western blotting; type: functional, cell-based; details: LN-229
In short: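 LN229 glioma cells were pre-treated for 1 h with compound at 20 µM final, then incubated under normoxia or hypoxia for 24 h. HIF-1α accumulation was read by Western blot, with HIF-1α and actin immunoblotted.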

[8] = biological target: T1, Hypoxia inducible factors; HIF-1-alpha, HIF-2-alpha; assay: Inhibition of HIF1alpha expression in human LN229 cells assessed as reduction of HIF-1alpha accumulation at <10 uM preincubated for 1 hr under normoxia condition followed by 24 hrs incubation under hypoxia condition by Western blotting; type: functional, cell-based; details: LN-229
[9] = biological target: T1, Hypoxia inducible factors; HIF-1-alpha, HIF-2-alpha; assay: Inhibition of hypoxia-induced HIF1 activation in human LN229 cells expressing VEGF reporter gene assessed as VEGF expression at 10 uM after 24 hrs incubation under hypoxia condition by luciferase reporter assay; type: cell-based
In short: as §1

[10] = biological target: T1, Hypoxia inducible factors; HIF-1-alpha, HIF-2-alpha; assay: Inhibition of HIF1alpha expression in human LN229 cells assessed as reduction of HIF-1alpha accumulation at 100 nM preincubated for 1 hr under normoxia condition followed by 24 hrs incubation under hypoxia condition by Western blotting; type: functional, cell-based; details: LN-229

Compound	residual activity [1]	residual activity [2]	residual activity [3]	other results
CC1(C)C=Cc2cc(CN(c3ccccc3)S(=O)(=O)c3ccc([N+](=O)[O-])cc3)ccc2O1	66%	50%	78%	–
CC1(C)C=Cc2cc(CN(c3ccccc3)S(=O)(=O)c3cc(Cl)ccc3Cl)ccc2O1	51%	35%	62%	Activity [4]: 54.2%
COc1ccc(S(=O)(=O)N(Cc2ccc3c(c2)C=CC(C)(C)O3)c2ccccc2)cc1OC	2%	1%	18%	Activity [4]: 28.9%; IC50 [5]: 0.593 µM; inhibition [6]: Active; inhibition [7]: Active; inhibition [8]: inactive; inhibition [9]: inactive
CC(C)C[C@H](NC(=O)[C@H](Cc1ccccc1)NC(=O)c1cnccn1)B(O)O	–	–	–	inhibition [10]: Active
CC1(C)C=Cc2cc(CN(Cc3ccccc3)S(=O)(=O)c3ccc(Oc4c(Cl)cccc4[N+](=O)[O-])cc3)ccc2O1	51%	27%	54%	–
COc1ccc(S(=O)(=O)N(Cc2ccc3c(c2)C=CC(C)(C)O3)CC(C)C)cc1OC	6%	1%	21%	IC50 [5]: 0.672 µM; inhibition [6]: Active; inhibition [9]: inactive
CC1(C)C=Cc2cc(CN(Cc3ccccc3)S(=O)(=O)c3ccc(Br)cc3OC(F)(F)F)ccc2O1	2%	1%	15%	IC50 [5]: 0.508 µM; inhibition [6]: Active; inhibition [9]: inactive
COc1ccc(Cl)cc1S(=O)(=O)N(Cc1ccc2c(c1)C=CC(C)(C)O2)c1ccccc1	56%	28%	61%	–
CC1(C)C=Cc2cc(CN(C3CCCCC3)S(=O)(=O)c3ccc([N+](=O)[O-])cc3)ccc2O1	53%	33%	68%	–
CC(C)CN(Cc1ccc2c(c1)C=CC(C)(C)O2)S(=O)(=O)c1ccc(Br)cc1OC(F)(F)F	57%	24%	49%	–
CC1(C)C=Cc2cc(CN(c3ccccc3)S(=O)(=O)c3cccc4ccccc34)ccc2O1	75%	29%	55%	–
COc1cc(OC)cc(S(=O)(=O)N(Cc2ccc3c(c2)C=CC(C)(C)O3)CC(C)C)c1	–	–	–	IC50 [5]: 1.011 µM; inhibition [6]: Active; inhibition [9]: inactive
CC1(C)C=Cc2cc(CN(Cc3ccccc3)S(=O)(=O)c3ccc([N+](=O)[O-])cc3)ccc2O1	35%	27%	47%	–
COc1ccc(S(=O)(=O)N(Cc2ccc3c(c2)C=CC(C)(C)O3)c2ccccc2)c(OC)c1	61%	31%	76%	–
COc1ccc(S(=O)(=O)N(Cc2ccccc2)Cc2ccc3c(c2)C=CC(C)(C)O3)c(OC)c1	54%	20%	60%	–
COc1ccc(S(=O)(=O)N(Cc2ccccc2)Cc2ccc3c(c2)C=CC(C)(C)O3)cc1OC	26%	15%	54%	–
CC(C)CN(Cc1ccc2c(c1)C=CC(C)(C)O2)S(=O)(=O)c1cccc2ccccc12	4%	4%	6%	IC50 [5]: 0.656 µM; inhibition [6]: Active; inhibition [9]: inactive
CC1(C)C=Cc2cc(CN(C3CCCCC3)S(=O)(=O)c3ccc(Br)cc3OC(F)(F)F)ccc2O1	75%	61%	79%	–
COc1c(CN(Cc2ccccc2)S(=O)(=O)c2ccc([N+](=O)[O-])cc2)ccc2c1OC(C)(C)C=C2	–	–	–	Activity [4]: 62.2%
CC(O)c1ccc2c(c1)C=CC(C)(C)O2 (configuration not stated)	–	–	–	Activity [4]: 94.9%
COc1c(CN(Cc2ccccc2)C(C)=O)ccc2c1OC(C)(C)C=C2	–	–	–	Activity [4]: 93.1%
CCOC(OCC)c1ccc2c(c1OC)OC(C)(C)C=C2	–	–	–	Activity [4]: 105%

The next lines start with results.

residual activity [1]	residual activity [2]	residual activity [3]	Compound	other results
17%	4%	44%	COc1ccc(S(=O)(=O)N(Cc2ccc3c(c2)C=CC(C)(C)O3)C2CCCCC2)cc1OC	–
37%	37%	68%	CC1(C)C=Cc2cc(CN(C3CCCCC3)S(=O)(=O)c3cccc4ccccc34)ccc2O1	–
5%	1%	23%	CC(C)CN(Cc1ccc2c(c1)C=CC(C)(C)O2)S(=O)(=O)c1cc(Cl)ccc1Cl	IC50 [5]: 0.731 µM; inhibition [6]: Active; inhibition [9]: inactive
56%	35%	53%	CC1(C)C=Cc2cc(CN(c3ccccc3)S(=O)(=O)c3ccc(Br)cc3OC(F)(F)F)ccc2O1	–
21%	27%	40%	CC1(C)C=Cc2cc(CN(c3ccccc3)S(=O)(=O)c3ccc(Oc4c(Cl)cccc4[N+](=O)[O-])cc3)ccc2O1	–
78%	50%	66%	COc1ccc(Cl)cc1S(=O)(=O)N(Cc1ccccc1)Cc1ccc2c(c1)C=CC(C)(C)O2	–
49%	49%	73%	CC1(C)C=Cc2cc(CN(C3CCCCC3)S(=O)(=O)c3ccc(Oc4c(Cl)cccc4[N+](=O)[O-])cc3)ccc2O1	–
3%	1%	13%	CC(C)CN(Cc1ccc2c(c1)C=CC(C)(C)O2)S(=O)(=O)c1ccc([N+](=O)[O-])cc1	IC50 [5]: 0.532 µM; inhibition [6]: Active; inhibition [9]: inactive
90%	73%	81%	COc1ccc(Cl)cc1S(=O)(=O)N(Cc1ccc2c(c1)C=CC(C)(C)O2)CC(C)C	–
60%	24%	54%	CC1(C)C=Cc2cc(CN(C3CCCCC3)S(=O)(=O)c3cc(Cl)ccc3Cl)ccc2O1	–
23%	24%	34%	CC(C)CN(Cc1ccc2c(c1)C=CC(C)(C)O2)S(=O)(=O)c1ccc(Oc2c(Cl)cccc2[N+](=O)[O-])cc1	–
5%	1%	24%	COc1ccc(S(=O)(=O)N(Cc2ccc3c(c2)C=CC(C)(C)O3)C2CCCCC2)c(OC)c1	IC50 [5]: 1.27 µM; inhibition [6]: Active; inhibition [9]: inactive
